The values below come from ChEMBL document CHEMBL1137800, “Evaluation of marine sponge metabolites for cytotoxicity and signal transduction activity” (J Nat Prod, 1993).

In one data set the test system is HT-29. Nature of the data set: Cytotoxicity against human HT-29 cells after 48 hrs by MTT assay. The format is functional, cell-based. Conditions: HT-29, 48 h. In a few lines:
(§1)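 A549 and HT-29 cells grown in RPMI 1640 with 10% horse serum and exposed at 37° in gentamicin-containing medium, with MeOH vehicle evaporated. Exposure ran 48 h […] before MTT was added for 90 min. Formazan dissolved in acidified iPrOH and A570 read. IC50 from logit-regression of absorbance versus drug-free wells; 5-fluorouracil and adriamycin included as controls.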
On the technique in general: Formazan colour is commonly taken as a measure of viable cells.

A further data set concerns P388. Nature of the data set: Cytotoxicity against mouse P388 cells after 48 hrs by MTT assay. It counts as functional, cell-based. As to conditions: P388, 48 h. In a few lines: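 P-388 cells seeded at 1×10^5 cells/ml in RPMI 1640 with 10% horse serum and gentamicin (50 μg/ml). Exposed 48 h at 37° to compound at 10.0, 1.0, 0.10 or 0.010 μg/ml; MeOH vehicle evaporated under vacuum. MTT added for 90 min, formazan dissolved in acidified iPrOH, A570 read. IC50 from linear regression of logit-transformed absorbance relative to drug-free wells.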

The test system of data set [1] is A549. Nature of the data set: Cytotoxicity against human A549 cells after 48 hrs by MTT assay. It counts as functional, cell-based. As to conditions: A549, 48 h. In a few lines:
as §1

For data set [2], the species on record is Mus musculus. As to the kind of experiment: Induction of PKC-mediated mouse EL-4.IL-2 cells adherence by MTT assay. The method in brief: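 EL-4.IL-2 cells (2.5×10^5/well) in RPMI 1640 with 10% FCS and 2-mercaptoethanol, incubated 1 h at 37° with compound in triplicate, without PMA and also with 16 nM PMA (final), EtOH ≤1.25%. Non-adherent cells removed by four shaking washes. Adherent cells quantified by MTT (4 h) with iPrOH solubilisation at 570 nm. Parallel unwashed plate monitored cytotoxicity.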

The subject of data set [3] is A549. As to the kind of experiment: Antitumor activity against human A549 cells xenografted in mouse at 0.3 mg/kg relative to control. The format is functional. On the technique in general: Xenograft models place foreign cells or tissue in a host animal.
A short description of data set [4]: Cytotoxicity against mouse EL-4.IL-2 cells after 3 to 4 days by Trypan blue exclusion test. It counts as functional, cell-based.
Another data set deals with M19-MEL. As to the kind of experiment: Cytotoxicity against human M19-MEL cells. As to conditions: read-out: Log10LC50 (converted). The format is functional.
A further data set deals with Malme-3M. Nature of the data set: Cytotoxicity against human MALME-3M cells. As to conditions: read-out: Log10LC50 (converted). It counts as functional.
For the next data set, the system named is SK-MEL-5. Nature of the data set: Cytotoxicity against human SK-MEL-5 cells. It counts as functional. Conditions: read-out: Log10LC50 (converted).
The species named for data set [5] is Mus musculus. As to the kind of experiment: Inhibition of PKC-mediated mouse EL-4.IL-2 cells adherence by MTT assay. In a few lines: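 Mouse EL-4.IL-2 cells (2.5×10^5/well, within 15 passages of frozen stock) incubated 1 h at 37° with compounds in triplicate, with PMA (16 nM final) or without PMA; final EtOH ≤1.25%. Four shaker wash cycles. Adherent cells read by MTT, 4 h at 37°, formazan dissolved in iPrOH, A570. A parallel unwashed plate without PMA monitored cytotoxicity. Adherence inhibitor: blocks PMA-induced adherence, induces none alone, not cytotoxic.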

Data set [6] relates to Mus musculus. As to the kind of experiment: Toxicity in human A549 cells xenografted mouse at 0.3 mg/kg. It counts as organism-based. Conditions: in vivo. Also noted: dose 0.3 mg/kg.

Each structure is given as a SMILES string. ≈ marks a conversion by molar mass, not a printed value. Calls of active or inactive are those of the source. The calls are words filed in the database; no cut-off is given here.

Take `O[C@]12C=C(c3nccc4c3[nH]c3ccccc34)[C@@H]3CCN(CCCC/C=C\CC1)C[C@@]31C[C@@H]3/C=C\CCCCN3[C@H]12` [MANZAMINE A]: the concentration for half-maximal inhibition (IC50) – broadly, the concentration that gives 50% inhibition – in the data set with HT-29 is 0.8 µg/mL (≈ 1.46 µM); in the data set on P388, 2.4 µg/mL (≈ 4.37 µM); in the data set on A549 [1], 1.3 µg/mL (≈ 2.37 µM).

In the case of `CC[C@H](C)[C@H]1C(=O)NCCC(=O)N[C@H]([C@@H](C)CC)C(=O)N(C)[C@@H](C(C)C)C(=O)N(C)[C@@H](C)C(=O)NCCC(=O)N[C@H](CC(C)C)C(=O)N(C)[C@H]([C@@H](C)CC)C(=O)O[C@H](C)[C@H](NC(=O)[C@@H](CC(C)C)N(C)C(=O)[C@@H](NC(=O)COC)C(C)C)C(=O)NCCC(=O)N[C@H](CC(C)C)C(=O)N1C` [THEONELLAMINE B], the IC50 with HT-29 was 5.1 µg/mL (≈ 3.63 µM); in the data set on P388 it was above 20 µg/mL; in the data set with A549 [1], 5.3 µg/mL (≈ 3.77 µM).

For `C[C@H]1C[C@]2(O[C@H]3C[C@H]4[C@@H]5CC[C@H]6C[C@H](O)CC[C@]6(C)[C@H]5[C@@H](O)C[C@]4(C)[C@H]3[C@@]2(C)O)OC1(C)C` [EPIHIPPURISTANOL], the 50% inhibitory concentration (IC50) in the data set on HT-29 was 0.05 µg/mL (≈ 0.108 µM); in the data set on P388, 0.5 µg/mL (≈ 1.08 µM); in the data set with A549 [1], 0.04 µg/mL (≈ 0.0865 µM).

In the case of `CCCCCCCCCCCCCCCC[C@@]1(OC)C=C[C@@H](CC(=O)OC)OO1` [CHONDRILLIN], in the data set filed under Mus musculus [2], the outcome was Active. For the same compound, the 50% inhibitory concentration (IC50) with HT-29 amounted to 1.1 µg/mL (≈ 2.67 µM); in the data set on P388 it was 2.4 µg/mL (≈ 5.82 µM); in the data set on A549 [1] it was 0.3 µg/mL (≈ 0.727 µM); in [4], 0.4 µg/mL (≈ 0.969 µM). The outcome with A549 [3] was inactive.

On to `CC1(C)CCC[C@]2(C)[C@H]3C=C4C=C(O)C(=O)C=C4O[C@@]3(C)CC[C@@H]12` [PUUPEHENONE], for which the half-inhibitory concentration (IC50) was determined as 0.2 µg/mL (≈ 0.609 µM) in the data set on HT-29, 1.3 µg/mL (≈ 3.96 µM) in the data set on P388 and 0.4 µg/mL (≈ 1.22 µM) in the data set with A549 [1].

As to `O=C1C[C@H]2S[C@H]3C[C@]2(C=C1Br)C1=C(N3)C(=O)c2[nH]cc3c2C1=NCC3` [DISCORHABDINE A], the outcome in the data set filed under Mus musculus [2] was Active. Further, the IC50 with HT-29 turned out to be 0.01 µg/mL (≈ 0.024 µM); in the data set with P388, 0.1 µg/mL (≈ 0.24 µM); with A549 [1], 0.04 µg/mL (≈ 0.0961 µM); in data set [4] it was 4.8 µg/mL (≈ 11.5 µM).

For `[C-]#[N+]C(C)(C)C[C@@H]1C[C@H](C)[C@H]2CC[C@H](C)[C@@]3([N+]#[C-])CCC(=C)[C@@H]1[C@H]23` [DIISOCYANOAMPHILECTENE], the half-inhibitory concentration (IC50) with HT-29 was determined as 1.2 µg/mL (≈ 3.7 µM); in the data set on P388, 0.7 µg/mL (≈ 2.16 µM); in the data set on A549 [1], 13 µg/mL (≈ 40.1 µM).

With `COC1=Cc2ccnc3ccnc(c23)C1=O` [DEMETHYLOXY-AAPTAMINE], the result in the data set filed under Mus musculus [2] was Active. The IC50 is 1.5 µg/mL (≈ 7.07 µM) in the data set with HT-29, 1.6 µg/mL (≈ 7.54 µM) in the data set on P388, 5.2 µg/mL (≈ 24.5 µM) with A549 [1] and below 0.05 µg/mL in [4].

Turning to `CSc1c2c3c(n1C)C(=O)C(=O)C(Cl)=C3NCC2` [BATZELLINE A], in the data set filed under Mus musculus [2], the result was Active. Besides, the IC50 was 2.8 µg/mL (≈ 9.9 µM) in the data set on HT-29, 5.3 µg/mL (≈ 18.7 µM) in the data set on P388, 0.7 µg/mL (≈ 2.48 µM) in the data set on A549 [1] and 22.9 µg/mL (≈ 81 µM) in data set [4]. Also, the CC50 with M19-MEL was 6.61 µM; in the data set with Malme-3M it was 15.5 µM; in the data set on SK-MEL-5 it was 6.61 µM. Moreover, the outcome in the data set with A549 [3] was inactive.

For `CN(C)CCc1c2ncsc2c2c3c(c4ccccc4nc13)C=CN2C` [DERCITIN], the IC50 was 0.02 µg/mL (≈ 0.0555 µM) with HT-29, 0.2 µg/mL (≈ 0.555 µM) in the data set with P388, 0.07 µg/mL (≈ 0.194 µM) with A549 [1] and below 6 µg/mL in data set [4]. In addition, the result in the data set filed under Mus musculus [5] was Active.

`C[C@H]1CC[C@H]2C(C)(C)CCC[C@]23Oc2ccc(O)cc2C[C@]13C` [AUREOL]: the IC50 in the data set with HT-29 is 4.7 µg/mL (≈ 14.9 µM); in the data set on P388, above 20 µg/mL; with A549 [1], 4.3 µg/mL (≈ 13.7 µM); in data set [4], 9.9 µg/mL (≈ 31.5 µM). For the same compound, in the data set listed under Mus musculus [5], the result was Active.

`C1=C\CC[C@]23CN4CCCC/C=C\CC[C@@]5(O[C@H]5[C@@H](c5nccc6c5[nH]c5ccccc56)[C@@H]2CC4)[C@@H]3NCCCC/1` [MANZAMINE B]: the results for the concentration for half-maximal inhibition (IC50) with HT-29, with P388 and in the data set on A549 [1] were 1.6 µg/mL (≈ 2.9 µM), 6.6 µg/mL (≈ 12 µM) and 4.5 µg/mL (≈ 8.17 µM), respectively.

As to `CC1=CC(=O)[C@]2(C)CC[C@H]([C@H](C)CC(=O)CC(C)C)[C@H]2CC1` [REISWIGIN A], the half-maximal inhibitory concentration (IC50) in the data set on HT-29 was determined as 6 µg/mL (≈ 19.7 µM); in the data set on P388, 8.5 µg/mL (≈ 27.9 µM); with A549 [1], 7.2 µg/mL (≈ 23.6 µM).

Consider `C1=C\CCCCN(CCc2nccc3c2[nH]c2ccccc23)CCCC/1` [MANZAMINE C], for which, in the data set listed under Mus musculus [2], the result was Active. Besides, the concentration for half-maximal inhibition (IC50) in the data set with HT-29 was found to be 1.5 µg/mL (≈ 4.32 µM); in the data set on P388 it was 2.6 µg/mL (≈ 7.48 µM); with A549 [1] it was 3.5 µg/mL (≈ 10.1 µM); in [4] it was 12 µg/mL (≈ 34.5 µM).

Turning to `O=C1c2nccc(O)c2-c2nc3ccccc3c3ccnc1c23` [MERIDINE], in the data set listed under Mus musculus [2], the result was Active. The 50% inhibitory concentration (IC50) with HT-29 was 0.2 µg/mL (≈ 0.668 µM); in the data set with P388, 2 µg/mL (≈ 6.68 µM); in the data set with A549 [1], 4.5 µg/mL (≈ 15 µM); in data set [4] it was 8.8 µg/mL (≈ 29.4 µM).

Turning to `CO[C@H]([C@H](C)/C=C/N(C)C=O)[C@@H](C)C(=O)CC[C@H](C)[C@H](C[C@@H]1OC(=O)C[C@@H](OC(N)=O)C[C@H](C)C[C@H](O)[C@H](C)[C@@H](OC)c2coc(n2)-c2coc(n2)-c2coc(n2)/C=C/C[C@H](OC)[C@H]1C)OC` [KABIRAMIDE C], the outcome in the data set listed under Mus musculus [2] was Active. Also, the IC50 in the data set on P388 came out at 0.3 µg/mL (≈ 0.318 µM); in the data set with A549 [1] it was 0.8 µg/mL (≈ 0.849 µM); in data set [4] it was 0.3 µg/mL (≈ 0.318 µM).

On to `[C-]#[N+][C@@]12CCC(=C)[C@H]3[C@H](CC(C)(C)NC=O)C[C@H](C)[C@@H](CC[C@@H]1C)[C@@H]32`, for which the outcome in the data set filed under Mus musculus [2] was Active. For the same compound, the 50% inhibitory concentration (IC50) in the data set on HT-29 was determined as 3.5 µg/mL (≈ 10.2 µM); with P388, 4.2 µg/mL (≈ 12.3 µM); in the data set on A549 [1], 5.3 µg/mL (≈ 15.5 µM); in data set [4], 2.9 µg/mL (≈ 8.47 µM).

Consider `Cn1cc2c3c1C(=O)C1=C(C3=NCC2)C2(C=C(Br)C(=O)C(Br)=C2)CCN1` [DISCORHABDIN], for which the outcome in the data set filed under Mus musculus [2] was Active. The half-inhibitory concentration (IC50) was found to be 0.1 µg/mL (≈ 0.21 µM) in the data set on HT-29, 0.5 µg/mL (≈ 1.05 µM) in the data set with P388, 0.3 µg/mL (≈ 0.629 µM) in the data set on A549 [1] and 0.5 µg/mL (≈ 1.05 µM) in data set [4].

Turning to `C/C1=C/C(=O)O[C@@H]2C[C@@H](CC[C@H](C)/C=C\C=C\CC1)O[C@@](O)([C@@H]1CSC(=O)N1)C2` [LATRUNCULIN A], the IC50 is 0.06 µg/mL (≈ 0.142 µM) in the data set on HT-29, 4.1 µg/mL (≈ 9.73 µM) with P388, 0.06 µg/mL (≈ 0.142 µM) with A549 [1] and 0.1 µg/mL (≈ 0.237 µM) in data set [4]. Also, in the data set on A549 [3], the T/C (commonly the ratio of treated to control) worked out at 146%. Besides, the outcome in the data set listed under Mus musculus [5] was Active. In addition, in the data set with Mus musculus [6], the Activity result is on record as “Non-toxic”.
